From ChEMBL document CHEMBL2046332, “Substrate analog studies of the ω-regiospecificity of Mycobacterium tuberculosis cholesterol metabolizing cytochrome P450 enzymes CYP124A1, CYP125A1 and CYP142A1” (Bioorg Med Chem, 2012)
The source made the active and inactive calls. The calls are words filed in the database; no cut-off is given here.

Tests used:
[1] = test system: Mycobacterium tuberculosis; assay: Binding affinity to Mycobacterium tuberculosis CYP124A1 assessed as type 1 binding mode at 0.05 to 0.2 uM by UV-visible spectrophotometry
Summary of the method: (§1)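 Spectral titration of each P450 with steroid solubilised in methyl β-cyclodextrin. Ligand-induced low-spin/high-spin shifts were followed in the Soret region and at ~650 nm to assign binding type. Absolute spectra of the P450–steroid complexes were also examined.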

[2] = biological target: T1, Steroid C26-monooxygenase (Mycobacterium tuberculosis, UniProt P9WPP1); assay: Activity of Mycobacterium tuberculosis CYP125A1 assessed as apparent turnover number at 50 uM incubated for 1 hr at 25 degC by GC-MS method
T1 sequence (P9WPP1 whole entry): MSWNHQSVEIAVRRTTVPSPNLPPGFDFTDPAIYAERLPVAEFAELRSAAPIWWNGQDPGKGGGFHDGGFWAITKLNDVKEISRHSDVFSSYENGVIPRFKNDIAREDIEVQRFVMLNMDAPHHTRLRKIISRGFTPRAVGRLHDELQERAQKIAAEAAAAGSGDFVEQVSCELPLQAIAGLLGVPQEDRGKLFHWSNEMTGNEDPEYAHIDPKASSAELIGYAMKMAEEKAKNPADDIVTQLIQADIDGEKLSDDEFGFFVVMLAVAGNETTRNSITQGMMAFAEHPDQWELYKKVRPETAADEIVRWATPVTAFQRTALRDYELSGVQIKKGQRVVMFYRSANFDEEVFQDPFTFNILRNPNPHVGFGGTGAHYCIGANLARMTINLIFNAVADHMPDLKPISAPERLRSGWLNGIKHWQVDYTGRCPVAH
Summary of the method: (§2)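 Each P450 (250 nM) was incubated with 50 μM substrate, 5 μg catalase, 50 μg/mL ferredoxin, 0.16 U/mL ferredoxin-NADP+ reductase, and an NADPH-regenerating system (1 mM glucose-6-phosphate, 2.4 U/mL G6P dehydrogenase, 5 mM MgCl2, 800 μM NADP+). Buffer was 50 mM potassium phosphate pH 7.5, 25 °C, 1 h. Quenched with HCl, extracted into hexanes, TMS-derivatised, GC-MS. Controls lacked P450 or NADPH.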

[3] = biological target: T1, Steroid C26-monooxygenase; assay: Binding affinity to Mycobacterium tuberculosis CYP125A1 assessed as type 1 binding mode at 0.05 to 0.2 uM by UV-visible spectrophotometry; summary of the method: as §1
[4] = Binding affinity to Mycobacterium tuberculosis CYP142A1 by UV-visible spectrophotometry; conditions: read-out: Kd(app); summary of the method: as §1
[5] = test system: Mycobacterium tuberculosis; assay: Binding affinity to Mycobacterium tuberculosis CYP142A1 assessed as type 1 binding mode at 0.05 to 0.2 uM by UV-visible spectrophotometry; summary of the method: as §1
[6] = test system: Mycobacterium tuberculosis; assay: Activity of Mycobacterium tuberculosis CYP124A1 assessed as apparent turnover number at 50 uM incubated for 1 hr at 25 degC by GC-MS method; summary of the method: as §2
[7] = test system: Mycobacterium tuberculosis; assay: Binding affinity to Mycobacterium tuberculosis CYP124A1 assessed as type 1a binding mode at > 0.05 to 0.2 uM by UV-visible spectrophotometry; summary of the method: as §1
[8] = test system: Mycobacterium tuberculosis; assay: Activity of Mycobacterium tuberculosis CYP124A1 assessed as relative apparent turnover number at 50 uM incubated for 1 hr at 25 degC by GC-MS method relative to cholesterol
[9] = biological target: T1, Steroid C26-monooxygenase; assay: Binding affinity to Mycobacterium tuberculosis CYP125A1 by UV-visible spectrophotometry; conditions: read-out: Kd(app); summary of the method: as §1
[10] = biological target: T1, Steroid C26-monooxygenase; assay: Activity of Mycobacterium tuberculosis CYP125A1 assessed as relative apparent turnover number at 50 uM incubated for 1 hr at 25 degC by GC-MS method relative to cholesterol

For `CC=C(C)CCC[C@@H](C)[C@H]1CC[C@H]2[C@@H]3CC=C4C[C@@H](O)CC[C@]4(C)[C@H]3CC[C@]12C` (mixture of isomers), the Activity [1] was “Active”, the “Kcat(app)” value [2] was 0.135 s⁻¹ and the Activity [3] was “Active”. The Kd [4] was 160 nM, the Activity [5] was “Active” and the Kcat(app) [6] was 0.005 s⁻¹. The Activity [7] was “Active”, the Activity [8] was 22.4% and the Kd [9] was 450 nM. For the same molecule, the Activity [10] was 29.9%.
